# Source: ChEMBL document CHEMBL3588757, “Structure-based design, synthesis and biological testing of piperazine-linked bis-epipodophyllotoxin etoposide analogs” (Bioorg Med Chem, 2015)
# Columns and labels:
# Assay type in all cases: functional
# OVCAR-3 [1] = test: Cytotoxicity against human OVCAR3 cells assessed as cell growth at 0.5 uM by SRB assay; conditions: read-out: Activity
# HCT-116 = test: Cytotoxicity against human HCT116 cells assessed as cell growth at 50 uM by SRB assay; conditions: read-out: Activity
# Method in brief: (§1)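 Measured in the NCI-60 human tumour cell line panel using five-dose testing. Growth was recorded at each dose for each cell line, and a GI50 was derived for each line.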
# CAKI-1 [2] = test: Cytotoxicity against human Caki1 cells by SRB assay
# SF-295 = test: Cytotoxicity against human SF295 cells by SRB assay
# Method in brief: (§2)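 NCI-60 panel screen; 5-dose testing giving GI50 per cell line, plus a single 10 µM one-dose test. Method details not given beyond the NCI screen.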
# SNB-75 [3] = test: Cytotoxicity against human SNB75 cells assessed as cell growth at 50 uM by SRB assay; conditions: read-out: Activity
# NCI-H226 = test: Cytotoxicity against human NCI-H226 cells assessed as cell growth at 5 uM by SRB assay; conditions: read-out: Activity
# SF-268 = test: Cytotoxicity against human SF268 cells assessed as cell growth at 5 uM by SRB assay; conditions: read-out: Activity
# RXF 393 [4] = test: Cytotoxicity against human RXF393 cells assessed as cell growth at 0.05 uM by SRB assay; conditions: read-out: Activity
# NCI-H522 = test: Cytotoxicity against human NCI-H522 cells assessed as cell growth at 0.5 uM by SRB assay; conditions: read-out: Activity
# RXF 393 [5] = test: Cytotoxicity against human RXF393 cells assessed as cell growth at 0.005 uM by SRB assay; conditions: read-out: Activity
# OVCAR-8 = test: Cytotoxicity against human OVCAR8 cells assessed as cell growth at 0.05 uM by SRB assay; conditions: read-out: Activity
# BT-549 [6] = test: Cytotoxicity against human BT549 cells assessed as cell growth at 0.5 uM by SRB assay; conditions: read-out: Activity
# OVCAR-3 [7] = test: Cytotoxicity against human OVCAR3 cells assessed as cell growth at 5 uM by SRB assay; conditions: read-out: Activity
# OVCAR-5 = test: Cytotoxicity against human OVCAR5 cells assessed as cell growth at 50 uM by SRB assay; conditions: read-out: Activity
# IGROV-1 [8] = test: Cytotoxicity against human IGROV1 cells assessed as cell growth at 0.005 uM by SRB assay; conditions: read-out: Activity; method in brief: as §1
# [9] = Cytotoxicity against human NCI-ADR-RES cells assessed as cell growth at 0.5 uM by SRB assay; conditions: read-out: Activity
# UACC-257 = test: Cytotoxicity against human UACC257 cells assessed as cell growth at 0.005 uM by SRB assay; conditions: read-out: Activity
# MDA-MB-435 = test: Cytotoxicity against human MDA-MB-435 cells assessed as cell growth at 0.05 uM by SRB assay; conditions: read-out: Activity
# MDA-MB-468 = test: Cytotoxicity against human MDA-MB-468 cells assessed as cell growth at 5 uM by SRB assay; conditions: read-out: Activity
# OVCAR-3 [10] = test: Cytotoxicity against human OVCAR3 cells assessed as cell growth at 0.005 uM by SRB assay; conditions: read-out: Activity
# RPMI-8226 = test: Cytotoxicity against human RPMI8226 cells assessed as cell growth at 0.05 uM by SRB assay; conditions: read-out: Activity
# BT-549 [11] = test: Cytotoxicity against human BT549 cells assessed as cell growth at 5 uM by SRB assay; conditions: read-out: Activity
# RXF 393 [12] = test: Cytotoxicity against human RXF393 cells assessed as cell growth at 5 uM by SRB assay; conditions: read-out: Activity
# UACC-62 = test: Cytotoxicity against human UACC62 cells assessed as cell growth at 0.5 uM by SRB assay; conditions: read-out: Activity
# IGROV-1 [13] = test: Cytotoxicity against human IGROV1 cells assessed as cell growth at 0.5 uM by SRB assay; conditions: read-out: Activity; method in brief: as §1
# SK-MEL-5 = test: Cytotoxicity against human SK-MEL-5 cells assessed as cell growth at 50 uM by SRB assay; conditions: read-out: Activity
# OVCAR-4 [14] = test: Cytotoxicity against human OVCAR4 cells by SRB assay; method in brief: as §2
# SK-MEL-2 = test: Cytotoxicity against human SK-MEL-2 cells assessed as cell growth at 0.5 uM by SRB assay; conditions: read-out: Activity
# NCI-H322M [15] = test: Cytotoxicity against human NCI-H322M cells by SRB assay; method in brief: as §2
# NCI-H460 = test: Cytotoxicity against human NCI-H460 cells assessed as cell growth at 0.5 uM by SRB assay; conditions: read-out: Activity
# SK-OV-3 [16] = test: Cytotoxicity against human SKOV3 cells assessed as cell growth at 0.005 uM by SRB assay; conditions: read-out: Activity
# OVCAR-3 [17] = test: Cytotoxicity against human OVCAR3 cells by SRB assay; method in brief: as §2
# A549 = test: Cytotoxicity against human A549/ATCC cells assessed as cell growth at 50 uM by SRB assay; conditions: read-out: Activity
# T47D = test: Cytotoxicity against human T47D cells assessed as cell growth at 0.05 uM by SRB assay; conditions: read-out: Activity
# [18] = Cytotoxicity against human Hs578T cells assessed as cell growth at 50 uM by SRB assay; conditions: Hs-578T, read-out: Activity; method in brief: as §1
# NCI-H322M [19] = test: Cytotoxicity against human NCI-H322M cells assessed as cell growth at 0.5 uM by SRB assay; conditions: read-out: Activity
# KM12 = test: Cytotoxicity against human KM12 cells assessed as cell growth at 0.05 uM by SRB assay; conditions: read-out: Activity
# SK-OV-3 [20] = test: Cytotoxicity against human SKOV3 cells assessed as cell growth at 0.05 uM by SRB assay; conditions: read-out: Activity
# CAKI-1 [21] = test: Cytotoxicity against human Caki1 cells assessed as cell growth at 0.5 uM by SRB assay; conditions: read-out: Activity
# SNB-75 [22] = test: Cytotoxicity against human SNB75 cells assessed as cell growth at 0.05 uM by SRB assay; conditions: read-out: Activity
# SK-MEL-28 = test: Cytotoxicity against human SK-MEL-28 cells assessed as cell growth at 50 uM by SRB assay; conditions: read-out: Activity
# OVCAR-4 [23] = test: Cytotoxicity against human OVCAR4 cells assessed as cell growth at 0.5 uM by SRB assay; conditions: read-out: Activity
# PC-3 = test: Cytotoxicity against human PC3 cells assessed as cell growth at 0.05 uM by SRB assay; conditions: read-out: Activity
# SR = test: Cytotoxicity against human SR cells assessed as cell growth at 5 uM by SRB assay; conditions: read-out: Activity
# [24] = read-out: LC50 (the source's name)
# [25] = read-out: pLC50 (the source's name) (converted)
structure (smiles),measurement,setting,value
COc1cc([C@@H]2c3cc4c(cc3[C@@H](NC(=O)CN3CCN(CCCCCCN5CCN(CC(=O)N[C@@H]6c7cc8c(cc7[C@@H](c7cc(OC)c(O)c(OC)c7)[C@H]7C(=O)OC[C@@H]76)OCO8)CC5)CC3)[C@H]3COC(=O)[C@H]23)OCO4)cc(OC)c1O,growth at 0.5 µM,OVCAR-3 [1],103%
same,growth at 50 µM,HCT-116,2%
same,GI50,CAKI-1 [2]; read-out: GI50,> 50 µM
same,CC50,CAKI-1 [2]; [24],> 50 µM
same,TGI,CAKI-1 [2]; read-out: TGI,> 50 µM
same,GI50,CAKI-1 [2]; read-out: pGI50 (converted),> 50.1 µM
same,CC50,CAKI-1 [2]; [25],> 50.1 µM
same,TGI,CAKI-1 [2]; read-out: pTGI (converted),> 50.1 µM
same,GI50,SF-295; read-out: GI50,4.92 µM
same,CC50,SF-295; [24],> 50 µM
same,TGI,SF-295; read-out: TGI,> 50 µM
same,GI50,SF-295; read-out: pGI50 (converted),4.9 µM
same,CC50,SF-295; [25],> 50.1 µM
same,TGI,SF-295; read-out: pTGI (converted),> 50.1 µM
same,growth at 50 µM,SNB-75 [3],-31%
same,growth at 5 µM,NCI-H226,52%
same,growth at 5 µM,SF-268,20%
same,growth at 0.05 µM,RXF 393 [4],92%
same,growth at 0.5 µM,NCI-H522,75%
same,growth at 0.005 µM,RXF 393 [5],99%
same,growth at 0.05 µM,OVCAR-8,108%
same,growth at 0.5 µM,BT-549 [6],62%
same,growth at 5 µM,OVCAR-3 [7],63%
same,growth at 50 µM,OVCAR-5,10%
same,growth at 0.005 µM,IGROV-1 [8],111%
same,growth at 0.5 µM,[9],106%
same,growth at 0.005 µM,UACC-257,99%
same,growth at 0.05 µM,MDA-MB-435,96%
same,growth at 5 µM,MDA-MB-468,22%
same,growth at 0.005 µM,OVCAR-3 [10],110%
same,growth at 0.05 µM,RPMI-8226,86%
same,growth at 5 µM,BT-549 [11],-5%
same,growth at 5 µM,RXF 393 [12],66%
same,growth at 0.5 µM,UACC-62,70%
same,growth at 0.5 µM,IGROV-1 [13],89%
same,growth at 50 µM,SK-MEL-5,9%
same,GI50,OVCAR-4 [14]; read-out: GI50,10.5 µM
same,CC50,OVCAR-4 [14]; [24],> 50 µM
same,TGI,OVCAR-4 [14]; read-out: TGI,> 50 µM
same,GI50,OVCAR-4 [14]; read-out: pGI50 (converted),10.5 µM
same,CC50,OVCAR-4 [14]; [25],> 50.1 µM
same,TGI,OVCAR-4 [14]; read-out: pTGI (converted),> 50.1 µM
same,growth at 0.5 µM,SK-MEL-2,105%
same,GI50,NCI-H322M [15]; read-out: GI50,30.7 µM
same,CC50,NCI-H322M [15]; [24],> 50 µM
same,TGI,NCI-H322M [15]; read-out: TGI,> 50 µM
same,GI50,NCI-H322M [15]; read-out: pGI50 (converted),30.9 µM
same,CC50,NCI-H322M [15]; [25],> 50.1 µM
same,TGI,NCI-H322M [15]; read-out: pTGI (converted),> 50.1 µM
same,growth at 0.5 µM,NCI-H460,35%
same,growth at 0.005 µM,SK-OV-3 [16],104%
same,GI50,OVCAR-3 [17]; read-out: GI50,8.92 µM
same,CC50,OVCAR-3 [17]; [24],> 50 µM
same,TGI,OVCAR-3 [17]; read-out: TGI,> 50 µM
same,GI50,OVCAR-3 [17]; read-out: pGI50 (converted),8.91 µM
same,CC50,OVCAR-3 [17]; [25],> 50.1 µM
same,TGI,OVCAR-3 [17]; read-out: pTGI (converted),> 50.1 µM
same,growth at 50 µM,A549,-37%
same,growth at 0.05 µM,T47D,90%
same,growth at 50 µM,[18],9%
same,growth at 0.5 µM,NCI-H322M [19],93%
same,growth at 0.05 µM,KM12,103%
same,growth at 0.05 µM,SK-OV-3 [20],107%
same,growth at 0.5 µM,CAKI-1 [21],88%
same,growth at 0.05 µM,SNB-75 [22],77%
same,growth at 50 µM,SK-MEL-28,3%
same,growth at 0.5 µM,OVCAR-4 [23],90%
same,growth at 0.05 µM,PC-3,90%
same,growth at 5 µM,SR,6%
